According to ChEMBL document CHEMBL4038314, “Synthetic Modification within the "RPRL" Region of Apelin Peptides: Impact on Cardiovascular Activity and Stability to Neprilysin and Plasma Degradation” (J Med Chem, 2017):
The source made the active and inactive calls. The calls are words filed in the database; no cut-off is given here. Starred links: 1 amine or outer side, 2 acyl side, 3 side chain; linkers in the order of their positions; H or OH if unused. Non-standard residues stand in square brackets, D forms with d. Residues, ends and D or L forms follow the SMILES beside them. Phe(4-Br) = N[C@@H](Cc1ccc(Br)cc1)C(=O)O; X1 = N=C(N)NCCCN(N[*:1])C(=O)[*:2]; azaLeu = CC(C)CN(N[*:1])C(=O)[*:2]; pGlu = O=C1CC[C@@H](C(=O)O)N1; Nle = CCCC[C@H](N)C(=O)O; Aib = CC(C)(N)C(=O)O

What was measured:
Neprilysin [1] = target: T1, Neprilysin (Homo sapiens, UniProt P08473); test: Drug degradation in human plasma assessed as NEP-mediated degradation by measuring amount of apelin remaining after 60 mins by RP-HPLC analysis; type: ADME; settings: 1 h
How it was run: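 Human plasma (20 μL) prewarmed to 37 °C, then 5 μL of 400 μM peptide added and incubated for set times; done in triplicate. Quenched with 10% aqueous TFA, dansyl-YVG internal standard added, and peptides recovered on a C18 spin column with 40% acetonitrile/0.1% TFA. Analysed by C18 RP-HPLC; peptide/standard peak-area ratio compared with the 0 min ratio.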

Neprilysin [2] = target: T1, Neprilysin; test: Inhibition of recombinant human NEP using pyr-1-apelin-13 as substrate assessed as peptide degradation at 1 mM preincubated for 10 mins followed by substrate addition measured after 72 hrs by LC-MS analysis; settings: 1000 µM
How it was run: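 Recombinant human NEP, 3.1 nM in Tris/NaCl/10 μM ZnCl2 buffer, pH 7.5, preincubated 10 min at 37 °C with 5 μL of 1 mM analogue stock (equimolar to substrate) plus dansyl-YVG standard. Then 5 μL of 1 mM pyr-1-apelin-13 added. Aliquots taken at 0, 1, 4, 24 and 72 h and analysed by LC−MS; duplicate per time point.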

Neprilysin [3] = target: T1, Neprilysin; test: Drug metabolism assessed as recombinant human NEP-medited peptide proteolysis at 1 mM up to 72 hrs by LC-MS analysis; type: ADME; settings: 1000 µM
How it was run: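 Recombinant human NEP, 3.1 nM final in 100 mM Tris, 100 mM NaCl, 10 μM ZnCl2, pH 7.5, preincubated 10 min at 37 °C. Then 5 μL of 1 mM peptide stock and dansyl-YVG internal standard added; incubated at 37 °C for up to 72 h. Extracted-ion LC−MS ratio of parent to standard compared with 0 h and converted to percent cleaved.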

Mus musculus [4] = test: Cardiovascular activity in anesthetized mouse assessed as increase in heart rate at 1.4 uM/kg, iv relative to control; type: functional, organism-based
How it was run: (§1)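 Mice under 1.5% isoflurane, body temperature held at 36 °C on a heating pad. Aorta cannulated via the right carotid artery with a 1.2F PV loop catheter to record arterial pressure and heart rate continuously. Peptide given systemically through the right internal jugular vein.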

Mus musculus [5] = test: Cardiovascular activity in anesthetized mouse assessed as decrease in blood pressure at 1.4 uM/kg, iv relative to control; type: functional, organism-based; how it was run: as §1
Heart [6] = test: Cardioprotective activity against Langendorff isolated mouse heart ischemia-reperfusion model assessed as maximum derivative change in systolic pressure over time at 1 uM administered for 10 mins during start of 40 mins reperfusion period post 30 mins ischemic induction; type: functional, tissue-based
How it was run: (§2)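 Mouse hearts (heparinized, isoflurane 1.5−2%) excised and Langendorff-perfused at constant 80 mmHg with modified Krebs−Henseleit buffer, 37 °C, 95% O2/5% CO2, pH 7.4. After 10 min baseline, 30 min global ischemia, then 40 min reperfusion. Peptide at 1 μM given for the first 10 min of reperfusion, with saline sham and native apelin-17 as controls. Left ventricular function recorded continuously.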

Mus musculus [7] = test: Cardiotoxicity in anesthetized mouse assessed as induction of tachycardia at 1.4 uM/kg, iv relative to control; type: toxicity, organism-based; settings: in vivo, 1.4 µmol/kg; how it was run: as §1
Heart [8] = test: Cardioprotective activity against Langendorff isolated mouse heart ischemia-reperfusion model assessed as improvement in RPP at 1 uM administered for 10 mins during start of 40 mins reperfusion period post 30 mins ischemic induction; type: functional, tissue-based; how it was run: as §2
Heart [9] = test: Cardioprotective activity against Langendorff isolated mouse heart ischemia-reperfusion model assessed as improvement in LVDP at 1 uM administered for 10 mins during start of 40 mins reperfusion period post 30 mins ischemic induction; type: functional, tissue-based; how it was run: as §2
Heart [10] = test: Cardioprotective activity against Langendorff isolated mouse heart ischemia-reperfusion model assessed as minimum derivative change in diastolic pressure over time at 1 uM administered for 10 mins during start of 40 mins reperfusion period post 30 mins ischemic induction; type: functional, tissue-based; how it was run: as §2

T1 sequence (P08473 whole entry): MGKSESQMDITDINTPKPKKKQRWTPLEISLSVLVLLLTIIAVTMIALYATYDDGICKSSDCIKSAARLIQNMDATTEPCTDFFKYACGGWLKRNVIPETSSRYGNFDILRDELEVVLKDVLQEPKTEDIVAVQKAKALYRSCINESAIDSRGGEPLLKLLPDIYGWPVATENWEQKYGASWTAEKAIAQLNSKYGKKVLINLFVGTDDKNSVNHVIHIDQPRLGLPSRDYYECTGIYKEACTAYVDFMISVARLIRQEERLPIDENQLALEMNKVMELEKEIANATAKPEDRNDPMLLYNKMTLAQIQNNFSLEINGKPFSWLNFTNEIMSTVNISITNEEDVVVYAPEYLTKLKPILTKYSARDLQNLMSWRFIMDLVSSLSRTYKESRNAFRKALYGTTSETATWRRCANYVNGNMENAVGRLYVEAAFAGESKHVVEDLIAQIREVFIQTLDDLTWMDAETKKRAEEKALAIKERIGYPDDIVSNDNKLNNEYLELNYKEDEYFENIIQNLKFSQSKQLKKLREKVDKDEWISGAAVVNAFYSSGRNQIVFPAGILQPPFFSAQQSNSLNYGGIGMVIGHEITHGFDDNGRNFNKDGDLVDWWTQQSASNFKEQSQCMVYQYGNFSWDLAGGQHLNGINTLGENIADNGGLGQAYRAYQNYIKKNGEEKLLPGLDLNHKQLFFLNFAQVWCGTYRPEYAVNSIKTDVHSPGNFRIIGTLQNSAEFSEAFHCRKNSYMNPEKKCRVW

SMILES | Drug degradation (Neprilysin [1]) [%] | inhibition (INH) (Neprilysin [2]) | Drug metabolism (Neprilysin [3]) | Activity (Mus musculus [4]) | Activity (Mus musculus [5]) | Activity (Heart [6]) | Activity (Mus musculus [7]) | Activity (Heart [8]) | Activity (Heart [9]) | Activity (Heart [10])
CCCC[C@H](NC(=O)[C@@H]1CCCN1C(=O)CNC(=O)[C@H](CCCCN)NC(=O)[C@H](Cc1c[nH]cn1)NC(=O)[C@H](CO)NC(=O)N(CC(C)C)NC(=O)[C@H](CCCNC(=N)N)NC(=O)[C@@H]1CCCN1C(=O)[C@H](CCCNC(=N)N)NC(=O)[C@H](CCC(N)=O)NC(=O)[C@H](CCCNC(=N)N)NC(=O)[C@H](CCCNC(=N)N)NC(=O)[C@H](Cc1ccccc1)NC(=O)[C@@H](N)CCCCN)C(=O)NC(C)(C)C(=O)N[C@@H](Cc1ccc(Br)cc1)C(=O)O (H-KFRRQRPR[azaLeu]SHKGP[Nle][Aib][Phe(4-Br)]-OH) | 68 | Not Active | Metabolite_Notdetected | – | Active | Active | Toxic | Active | Active | Active
CCCC[C@H](NC(=O)[C@@H]1CCCN1C(=O)CNC(=O)[C@H](CCCCN)NC(=O)[C@H](Cc1c[nH]cn1)NC(=O)[C@H](CO)NC(=O)[C@H](CC(C)C)NC(=O)N(CCCNC(=N)N)NC(=O)[C@@H]1CCCN1C(=O)[C@H](CCCNC(=N)N)NC(=O)[C@@H]1CCC(=O)N1)C(=O)NC(C)(C)C(=O)N[C@@H](Cc1ccc(Br)cc1)C(=O)O ([pGlu]RP[X1]LSHKGP[Nle][Aib][Phe(4-Br)]-OH) | 57 | Not Active | Metabolite_Notdetected | Active | – | – | – | – | – | –
CCCC[C@H](NC(=O)[C@@H]1CCCN1C(=O)CNC(=O)[C@H](CCCCN)NC(=O)[C@H](Cc1c[nH]cn1)NC(=O)[C@H](CO)NC(=O)[C@H](CC(C)C)N(C)C(=O)[C@H](CCCNC(=N)N)NC(=O)[C@@H]1CCCN1C(=O)[C@H](CCCNC(=N)N)NC(=O)[C@@H]1CCC(=O)N1)C(=O)NC(C)(C)C(=O)N[C@@H](Cc1ccc(Br)cc1)C(=O)O | 59 | Not Active | Metabolite_Notdetected | Active | inactive | – | – | – | – | –

More lines, main results first:

Drug degradation (Neprilysin [1]) [%] | inhibition (INH) (Neprilysin [2]) | Drug metabolism (Neprilysin [3]) | SMILES | Activity (Mus musculus [4]) | Activity (Mus musculus [5]) | Activity (Heart [6]) | Activity (Mus musculus [7]) | Activity (Heart [8]) | Activity (Heart [9]) | Activity (Heart [10])
38 | Not Active | Metabolite_Notdetected | CCCC[C@H](NC(=O)[C@@H]1CCCN1C(=O)CNC(=O)[C@H](CCCCN)NC(=O)[C@H](Cc1c[nH]cn1)NC(=O)[C@H](CO)NC(=O)[C@](C)(CC(C)C)NC(=O)[C@H](CCCNC(=N)N)NC(=O)[C@@H]1CCCN1C(=O)[C@H](CCCNC(=N)N)NC(=O)[C@@H]1CCC(=O)N1)C(=O)NC(C)(C)C(=O)N[C@@H](Cc1ccc(Br)cc1)C(=O)O | Active | – | – | – | – | – | –
65 | – | Metabolite_Detected | CCCC[C@H](NC(=O)[C@@H]1CCCN1C(=O)CNC(=O)[C@H](CCCCN)NC(=O)[C@H](Cc1c[nH]cn1)NC(=O)[C@H](CO)NC(=O)[C@H](CC(C)C)NC(=O)[C@H](CCCNC(=N)N)NC(=O)[C@@H]1CCCN1C(=O)[C@H](CCCNC(=N)N)NC(=O)[C@@H]1CCC(=O)N1)C(=O)NC(C)(C)C(=O)N[C@@H](Cc1ccc(Br)cc1)C(=O)O | inactive | inactive | – | – | – | – | –
